Test results taken from ChEMBL document CHEMBL4138301, “Discovery of Tetralones as Potent and Selective Inhibitors of Acyl-CoA:Diacylglycerol Acyltransferase 1” (ACS Med Chem Lett, 2018).
Converted amounts (≈) assume the structure as drawn.

What was measured:
[1] = Kinetic solubility of the compound in pION buffer at pH 7.4 measured after 18 hrs; assay type: physicochemical; details: read-out: Kinetic_solubility
[2] = molecular target: T1, Diacylglycerol O-acyltransferase 1 (Mus musculus) (UniProt Q9Z2A7); experiment: Inhibition of DGAT1 in mouse C2C12 cells at 300 nM using [14C] oleic acid as substrate measured after 20 mins by phosphorimaging method relative to control; assay type: cell-based
T1 sequence (whole entry): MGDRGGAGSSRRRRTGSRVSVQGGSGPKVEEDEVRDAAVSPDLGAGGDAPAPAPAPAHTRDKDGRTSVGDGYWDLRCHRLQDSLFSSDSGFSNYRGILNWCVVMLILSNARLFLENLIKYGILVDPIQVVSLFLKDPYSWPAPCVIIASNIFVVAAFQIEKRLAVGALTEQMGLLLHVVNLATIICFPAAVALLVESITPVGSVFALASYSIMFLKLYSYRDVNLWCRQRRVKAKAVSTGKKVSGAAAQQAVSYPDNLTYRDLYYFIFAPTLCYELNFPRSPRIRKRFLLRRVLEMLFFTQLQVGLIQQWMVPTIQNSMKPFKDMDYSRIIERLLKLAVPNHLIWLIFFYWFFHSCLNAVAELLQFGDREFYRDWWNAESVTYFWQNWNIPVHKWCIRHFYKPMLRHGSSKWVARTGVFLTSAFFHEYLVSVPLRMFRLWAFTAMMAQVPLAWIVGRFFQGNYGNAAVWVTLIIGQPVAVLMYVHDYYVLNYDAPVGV

[3] = molecular target: Diacylglycerol O-acyltransferase 1 (Homo sapiens) (UniProt O75907); experiment: Inhibition of recombinant human DGAT1 expressed in baculovirus infected Sf9 insect microsomal membranes at 10 uM using C10-DAG and C10-CoA as substrate pretreated for 15 mins followed by substrate addition measured after 60 mins by CPM dye based fluorescence assay relative to control
[4] = Oral bioavailability in Sprague-Dawley rat at 2 mg/kg; assay type: ADME, organism-based; details: in vivo
Method in brief: (§1)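 Male animals, n = 3 per species: C57BL/6J mouse at 2.2 mg/kg IV and 2.7 mg/kg PO; Sprague–Dawley rat at 1 mg/kg IV and 2 mg/kg PO; Beagle dog at 1.8 mg/kg IV and 5.3 mg/kg PO. Plasma clearance, Vss, IV half-life and oral %F were derived from the plasma profiles.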

[5] = Volume of distribution at steady state in Sprague-Dawley rat at 1 mg/kg, iv or 2 mg/kg, po; assay type: ADME, organism-based; details: in vivo, read-out: Vdss
Method in brief: (§2)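 Male animals, n = 3 per species. Each was given a single intravenous dose and a separate oral dose, at the species-specific levels in the line. Plasma clearance, steady-state volume of distribution, IV half-life and oral bioavailability were derived from these studies.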

[6] = Oral bioavailability in Beagle dog at 5.3 mg/kg; assay type: ADME, organism-based, Canis lupus familiaris; details: in vivo; method in brief: as §1
Escherichia coli [7] = experiment: Mutagenicity in Escherichia coli WP2uvrA in absence of S9 fraction by Ames test; assay type: toxicity, organism-based
Mus musculus [8] = experiment: In vivo inhibition of DGAT1 in corn oil-induced Swiss albino mouse hypertriglyceridemia model assessed as reduction in plasma triglyceride level at 0.03 mg/kg, po pretreated for 30 mins followed by coil oil challenge measured after 2.5 hrs relative to control; assay type: functional
Method in brief: (§3)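 Male Swiss Albino mice were fasted overnight, then dosed orally at 0.03, 0.1, 0.3, 1, 3 or 10 mg/kg. Thirty minutes later they received an oral corn oil bolus of 5 mL/kg.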

[9] = Plasma clearance in C57BL/6J mouse at 2.2 mg/kg, iv or 2.7 mg/kg, po; assay type: ADME, organism-based; method in brief: as §1
[10] = Volume of distribution at steady state in C57BL/6J mouse at 2.2 mg/kg, iv or 2.7 mg/kg, po; assay type: ADME, organism-based; details: in vivo, read-out: Vdss; method in brief: as §2
Salmonella typhimurium [11] = experiment: Mutagenicity in Salmonella typhimurium TA1537 in presence of S9 fraction by Ames test; assay type: toxicity, organism-based; details: salmonella enterica subsp. enterica serovar typhimurium
Mus musculus [12] = experiment: In vivo inhibition of DGAT1 in corn oil-induced Swiss albino mouse hypertriglyceridemia model assessed as reduction in plasma triglyceride level at 0.1 mg/kg, po pretreated for 30 mins followed by coil oil challenge measured after 2.5 hrs relative to control; assay type: functional; method in brief: as §3
[13] = Plasma clearance in Beagle dog at 1.8 mg/kg, iv or 5.3 mg/kg, po; assay type: ADME, organism-based, Canis lupus familiaris; method in brief: as §1
Mus musculus [14] = experiment: In vivo inhibition of DGAT1 in corn oil-induced Swiss albino mouse hypertriglyceridemia model assessed as reduction in plasma triglyceride level at 1 mg/kg, po pretreated for 30 mins followed by coil oil challenge measured after 2.5 hrs relative to control; assay type: functional; method in brief: as §3
Escherichia coli [15] = experiment: Mutagenicity in Escherichia coli WP2uvrA in presence of S9 fraction by Ames test; assay type: toxicity, organism-based
[16] = Half life in C57BL/6J mouse at 2.2 mg/kg, iv; assay type: ADME, organism-based; details: in vivo; method in brief: as §1
Salmonella typhimurium [17] = experiment: Mutagenicity in Salmonella typhimurium TA98 in absence of S9 fraction by Ames test; assay type: toxicity, organism-based; details: salmonella enterica subsp. enterica serovar typhimurium
Salmonella typhimurium [18] = experiment: Mutagenicity in Salmonella typhimurium TA1535 in presence of S9 fraction by Ames test; assay type: toxicity, organism-based; details: salmonella enterica subsp. enterica serovar typhimurium
Salmonella typhimurium [19] = experiment: Mutagenicity in Salmonella typhimurium TA1535 in absence of S9 fraction by Ames test; assay type: toxicity, organism-based; details: salmonella enterica subsp. enterica serovar typhimurium
[20] = Half life in Beagle dog at 1.8 mg/kg, iv; assay type: ADME, organism-based, Canis lupus familiaris; details: in vivo; method in brief: as §1
[21] = Half life in Sprague-Dawley rat at 1 mg/kg, iv; assay type: ADME, organism-based; details: in vivo; method in brief: as §1
Salmonella typhimurium [22] = experiment: Mutagenicity in Salmonella typhimurium TA100 in presence of S9 fraction by Ames test; assay type: toxicity, organism-based; details: salmonella enterica subsp. enterica serovar typhimurium
Mus musculus [23] = experiment: In vivo inhibition of DGAT1 in corn oil-induced Swiss albino mouse hypertriglyceridemia model assessed as reduction in plasma triglyceride level at 3 mg/kg, po pretreated for 30 mins followed by coil oil challenge measured after 2.5 hrs relative to control; assay type: functional; method in brief: as §3
Mus musculus [24] = experiment: In vivo inhibition of DGAT1 in corn oil-induced Swiss albino mouse hypertriglyceridemia model assessed as reduction in plasma triglyceride level at 0.3 mg/kg, po pretreated for 30 mins followed by coil oil challenge measured after 2.5 hrs relative to control; assay type: functional; method in brief: as §3
Salmonella typhimurium [25] = experiment: Mutagenicity in Salmonella typhimurium TA1537 in absence of S9 fraction by Ames test; assay type: toxicity, organism-based; details: salmonella enterica subsp. enterica serovar typhimurium
Salmonella typhimurium [26] = experiment: Mutagenicity in Salmonella typhimurium TA98 in presence of S9 fraction by Ames test; assay type: toxicity, organism-based; details: salmonella enterica subsp. enterica serovar typhimurium
Salmonella typhimurium [27] = experiment: Mutagenicity in Salmonella typhimurium TA100 in absence of S9 fraction by Ames test; assay type: toxicity, organism-based; details: salmonella enterica subsp. enterica serovar typhimurium
Mus musculus [28] = experiment: In vivo inhibition of DGAT1 in corn oil-induced Swiss albino mouse hypertriglyceridemia model assessed as reduction in plasma triglyceride level at 10 mg/kg, po pretreated for 30 mins followed by coil oil challenge measured after 2.5 hrs relative to control; assay type: functional; method in brief: as §3
[29] = Volume of distribution at steady state in Beagle dog at 1.8 mg/kg, iv or 5.3 mg/kg, po; assay type: ADME, organism-based, Canis lupus familiaris; details: in vivo, read-out: Vdss; method in brief: as §2
[30] = Oral bioavailability in C57BL/6J mouse at 2.7 mg/kg; assay type: ADME, organism-based; details: in vivo; method in brief: as §1
Mus musculus [31] = organism: Mus musculus; experiment: animal or person; details: Swiss, po
[32] = Plasma clearance in Sprague-Dawley rat at 1 mg/kg, iv or 2 mg/kg, po; assay type: ADME, organism-based; method in brief: as §1

Diacylglycerol O-acyltransferase 1 (Homo sapiens), sequence (O75907 whole entry): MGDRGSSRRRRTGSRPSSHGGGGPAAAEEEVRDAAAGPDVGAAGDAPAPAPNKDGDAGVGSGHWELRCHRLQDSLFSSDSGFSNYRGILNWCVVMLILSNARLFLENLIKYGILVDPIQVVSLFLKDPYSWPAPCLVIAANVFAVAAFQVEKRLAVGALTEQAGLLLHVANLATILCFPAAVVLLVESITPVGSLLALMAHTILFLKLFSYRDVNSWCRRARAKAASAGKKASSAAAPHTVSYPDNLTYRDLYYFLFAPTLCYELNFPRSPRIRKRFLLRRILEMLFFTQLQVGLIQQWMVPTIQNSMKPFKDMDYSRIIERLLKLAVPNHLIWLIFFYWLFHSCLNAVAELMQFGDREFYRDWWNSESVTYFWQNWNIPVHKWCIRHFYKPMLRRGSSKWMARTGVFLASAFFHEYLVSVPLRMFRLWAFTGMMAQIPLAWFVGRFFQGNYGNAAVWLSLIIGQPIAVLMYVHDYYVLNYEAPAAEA

Compound: O=C(O)CC1CCc2cc(-c3ccc(NC(=O)Nc4ccccc4)cc3)ccc2C1=O (stereo not given)
- solubility kinetic at 18 h [1]: 58 µg/mL (≈ 140 µM)

Compound: CCC1(CC(=O)O)CCc2cc(-c3ccc(NC(=O)Nc4ccc(Cl)cc4)cc3)ccc2C1=O (racemic)
- solubility kinetic at 18 h [1]: 100 µg/mL (≈ 210 µM)
- inhibition [2]: 72%

Compound: O=C(O)CC1(F)CCc2cc(-c3ccc(NC(=O)Nc4ccccc4)cc3)ccc2C1=O (stereo not given)
- inhibition [3]: 84%
- solubility kinetic at 18 h [1]: 31 µg/mL (≈ 71.7 µM)

Compound: CC[C@@]1(CC(=O)O)CCc2cc(-c3ccc(NC(=O)Nc4cccc(C(F)(F)F)c4)cc3Cl)ccc2C1=O
- solubility kinetic at 18 h [1]: 151 µg/mL (≈ 277 µM)
- bioavailability [4]: 23%

Compound: CC[C@@]1(CC(=O)O)CCc2cc(-c3ccc(NC(=O)Nc4ccc(F)c(F)c4)cc3Cl)ccc2C1=O
- solubility kinetic at 18 h [1]: 125 µg/mL (≈ 244 µM)
- bioavailability [4]: 51%

Compound: CC1(CC(=O)O)CCc2cc(-c3ccc(NC(=O)Nc4cccc(Cl)c4)cc3)ccc2C1=O (stereo not given)
- solubility kinetic at 18 h [1]: 75 µg/mL (≈ 162 µM)

Compound: CCC1(CC(=O)O)CCc2cc(-c3ccc(NC(=O)Nc4cccc(F)c4)cc3)ccc2C1=O (stereo not given)
- solubility kinetic at 18 h [1]: 38 µg/mL (≈ 82.5 µM)

Compound: O=C(O)C[C@]1(CC(F)(F)F)CCc2cc(-c3cnc(NC(=O)Nc4cccc(C(F)(F)F)c4)cn3)ccc2C1=O
- solubility kinetic at 18 h [1]: 56 µg/mL (≈ 98.9 µM)
- bioavailability [4]: 25%

Compound: CC[C@@]1(CC(=O)O)CCc2cc(-c3ccc(NC(=O)Nc4cccc(C(F)(F)F)c4)cc3)ccc2C1=O
- Vd [5]: 1 L/kg
- bioavailability [6]: 149%
- Activity (Escherichia coli [7]): Non-Toxic
- inhibition in vivo at 0.03 mg/kg (Mus musculus [8]): 19%
- clearance [9]: 42.3 mL/min/kg
- Vd [10]: 2.4 L/kg
- Activity (Salmonella typhimurium [11]): Non-Toxic
- inhibition in vivo at 0.1 mg/kg (Mus musculus [12]): 33%
- clearance [13]: 4.6 mL/min/kg
- inhibition in vivo at 1 mg/kg (Mus musculus [14]): 71%
- Activity (Escherichia coli [15]): Non-Toxic
- half-life [16]: 2.6 h
- Activity (Salmonella typhimurium [17]): Non-Toxic
- solubility kinetic at 18 h [1]: 78 µg/mL (≈ 153 µM)
- inhibition [2]: 75%
- Activity (Salmonella typhimurium [18]): Non-Toxic
- Activity (Salmonella typhimurium [19]): Non-Toxic
- half-life [20]: 4.6 h
- bioavailability [4]: 87%
- half-life [21]: 3.9 h
- Activity (Salmonella typhimurium [22]): Non-Toxic
- inhibition in vivo at 3 mg/kg (Mus musculus [23]): 91%
- inhibition in vivo at 0.3 mg/kg (Mus musculus [24]): 60%
- Activity (Salmonella typhimurium [25]): Non-Toxic
- Activity (Salmonella typhimurium [26]): Non-Toxic
- Activity (Salmonella typhimurium [27]): Non-Toxic
- inhibition in vivo at 10 mg/kg (Mus musculus [28]): 99%
- Vd [29]: 0.6 L/kg
- bioavailability [30]: 54%
- ED50 (Mus musculus [31]): 0.23 mg/kg
- clearance [32]: 6.3 mL/min/kg

Compound: CCC1(CC(=O)O)CCc2cc(-c3ccc(NC(=O)Nc4cccc(C)c4)cc3)ccc2C1=O (stereo not given)
- solubility kinetic at 18 h [1]: 6 µg/mL (≈ 13.1 µM)

Compound: CCC1(CC(=O)O)CCc2cc(-c3ccc(NC(=O)Nc4ccc(C)cc4)cc3)ccc2C1=O (stereo not given)
- solubility kinetic at 18 h [1]: 36 µg/mL (≈ 78.9 µM)

Compound: Nc1ncnc2c1C(=O)N(c1ccc([C@H]3CC[C@H](CC(=O)O)CC3)cc1)CCO2 [PF-04620110]
- inhibition in vivo at 0.3 mg/kg (Mus musculus [24]): 94%

Compound: CC[C@]1(CC(=O)O)CCc2cc(-c3ccc(NC(=O)Nc4cccc(C(F)(F)F)c4)cc3)ccc2C1=O
- solubility kinetic at 18 h [1]: 88 µg/mL (≈ 172 µM)
- inhibition [2]: 27%

Compound: CCCC1(CC(=O)O)CCc2cc(-c3ccc(NC(=O)Nc4ccccc4)cc3)ccc2C1=O (stereo not given)
- solubility kinetic at 18 h [1]: 74 µg/mL (≈ 162 µM)

Compound: CCC1(CC(=O)O)CCc2cc(-c3ccc(N)cc3)ccc2C1=O (stereo not given)
- Activity (Escherichia coli [7]): Toxic
- Activity (Salmonella typhimurium [11]): Toxic
- Activity (Escherichia coli [15]): Toxic
- Activity (Salmonella typhimurium [17]): Toxic
- Activity (Salmonella typhimurium [18]): Toxic
- Activity (Salmonella typhimurium [19]): Toxic
- Activity (Salmonella typhimurium [22]): Toxic
- Activity (Salmonella typhimurium [25]): Toxic
- Activity (Salmonella typhimurium [26]): Toxic
- Activity (Salmonella typhimurium [27]): Toxic
